Published values of several laboratories.
Compare with care: the assays were run in different laboratories.
Observed: enzyme activity
Mode: inhibitor
FGFR1: Fibroblast growth factor receptor 1 (FGFR1, Homo sapiens, UniProt P11362)

SMILES | target | technique | concentration | remaining activity
CCN(CC)c1ccc(C2=NNC(=O)CC2C)cc1[N+](=O)[O-] (stereo not drawn) | FGFR1 |  | 10 µM | 90%
COc1cc(Nc2cnc(C#N)c(O[C@H](C)CN(C)C)n2)ncc1-c1cnn(C)c1 | FGFR1 | radiometric | 1 µM | 107%
CCN(CC)CCNC(=O)c1c(C)[nH]c(/C=C2\C(=O)Nc3ccc(F)cc32)c1C | FGFR1 |  | 0.1 µM | 79%
CCCOc1ccc(OC)c(F)c1C(=O)c1ccc(C(=O)N[C@@H]2CNC[C@H]2NC(=O)c2ccc3[nH]ncc3c2)cc1 | Fibroblast growth factor receptor 1 (FGFR1, Homo sapiens, UniProt P11362, V561M) |  | 10 µM | 23%
Cc1[nH]c(/C=C2\C(=O)Nc3ccc(F)cc32)c(C)c1C(=O)N[C@H]1CCN(C(=O)N(C)C)C1 | FGFR1 |  | 0.1 µM | 122%
CC(C)(C)c1nc2c(s1)c1nc(N)ncc1c1ccc(NS(=O)(=O)c3c(F)cccc3F)c(F)c12 | FGFR1 | radiometric | 1 µM | 90%
CC(C)(O)[C@H]1CC[C@H](Nc2ccc3ncc(-c4cccc(C(F)(F)F)c4)n3n2)CC1 | FGFR1 |  | 1 µM | 97%
O=C(Nc1cnn(-c2csc(C(=O)NC3COC3)c2)c1)Nc1c(F)cccc1Cl | FGFR1 |  | 5 µM | 91.4%
Cn1c(=O)n(-c2ccc(C(C)(C)C#N)cc2)c2c3cc(-c4cnc5ccccc5c4)ccc3ncc21 | FGFR1 |  | 10 µM | 106%
Cc1cnc(NC2CCOCC2)nc1-n1cnc(C(=O)NC(CN)c2cc(F)cc(Cl)c2)c1 (stereo not drawn) | FGFR1 | radiometric | 1 µM | 118%
Oc1cccc(-c2nc(N3CCOCC3)c3oc4ncccc4c3n2)c1 | FGFR1 |  | 10 µM | 118%
Nc1nc(NC2CCCCC2)sc1C(=O)c1ccccc1 | FGFR1 |  | 10 µM | 97%
